ChEMBL document CHEMBL4130628, “Identification and Pharmacological Profile of an Indane Based Series of Ghrelin Receptor Full Agonists” (J Med Chem, 2018)
≈ marks a conversion by molar mass, not a printed value. Calls of active or inactive are those of the source. The calls are words filed in the database; no cut-off is given here.

Legend:
Cytochrome P450 2C19 [1] = biological target: T1, Cytochrome P450 2C19 (Homo sapiens, UniProt P33261); experiment: Drug metabolism assessed as CYP2C19 (unknown origin)-mediated hydroxylation of methyl group of indole; type: ADME
[2] = biological target: T2, Growth hormone secretagogue receptor type 1 (Homo sapiens, UniProt Q92847); experiment: Agonist activity at human GHS receptor assessed as intracellular myo-IP1 secretion after 90 mins by HTRF analysis; type: functional, cell-based; settings: read-out: EC50
[3] = Efflux ratio of apparent permeability across basolateral to apical over apical to basolateral side in human Caco2 cells; type: ADME, cell-based; settings: Caco-2
Procedure, shortened: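 Caco-2 monolayers; Papp measured in both directions at pH 7.4 (units 1E-6 cm/s). Efflux ratio taken as Papp basolateral-to-apical divided by Papp apical-to-basolateral.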

Cytochrome P450 1A2 = biological target: T3, Cytochrome P450 1A2 (Homo sapiens, UniProt P05177); experiment: Inhibition of CYP1A2 (unknown origin); type: ADME
T3 sequence (P05177 whole entry): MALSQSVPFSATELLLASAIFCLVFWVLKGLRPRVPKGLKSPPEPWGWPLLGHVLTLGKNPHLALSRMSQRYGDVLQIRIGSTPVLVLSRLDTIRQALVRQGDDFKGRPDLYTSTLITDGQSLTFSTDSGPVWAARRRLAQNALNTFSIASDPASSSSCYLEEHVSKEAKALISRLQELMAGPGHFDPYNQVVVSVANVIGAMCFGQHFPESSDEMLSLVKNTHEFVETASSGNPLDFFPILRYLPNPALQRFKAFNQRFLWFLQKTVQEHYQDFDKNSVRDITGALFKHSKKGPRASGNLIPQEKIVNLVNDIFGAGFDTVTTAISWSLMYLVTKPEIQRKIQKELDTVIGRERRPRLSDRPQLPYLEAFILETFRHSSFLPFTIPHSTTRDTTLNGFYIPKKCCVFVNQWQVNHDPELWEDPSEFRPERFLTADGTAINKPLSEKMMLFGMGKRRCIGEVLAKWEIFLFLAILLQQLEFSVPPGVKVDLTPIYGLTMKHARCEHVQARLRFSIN

[4] = Protein binding in dog plasma; type: ADME, cell-free, Canis lupus familiaris; settings: read-out: PPB (converted)
[5] = Solubility of compound; type: physicochemical
[6] = Clearance in Han-Wister rat at 1 mg/kg, iv bolus or 2 mg/kg, po after 24 hrs by LC-MS/MS analysis; type: ADME, organism-based; settings: Han-Wistar, in vivo
Procedure, shortened: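 Male Han Wistar rats (7–8 weeks, 200–300 g). IV bolus of about 1 mg/Kg via tail vein to two animals, in 5% DMSO/95% SBE-β-CD (30% w/v), pH 7.5. Oral dose of about 2 mg/Kg in the same vehicle. Jugular blood collected from pre-dose to 24 h. K2-EDTA plasma kept at -75±15 °C and analysed by LC-MS/MS.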

Canis familiaris [7] = experiment: Increase in plasma IGF1 level in Beagle dog at 8 mg/kg, po measured after 24 hrs post dose by ELIS; type: functional, organism-based; settings: Canis lupus familiaris
Procedure, shortened: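 Dog blood taken before dosing and at 15, 30, 45 min and 1, 2, 4, 7, 12, 24 h post dose into K2EDTA tubes. Centrifuged at 4°C; plasma frozen below -80°C until IGF-1 analysis.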

[8] = Ratio of unbound drug level in brain to plasma in Beagle dog at 1 mg/kg, iv or 2 mg/kg, po after 24 hrs by LC-MS/MS analysis; type: ADME, organism-based, Canis lupus familiaris; settings: read-out: K(p,uu,brain)
[9] = Time dependent inhibition of CYP450 in human liver microsomes; type: ADME
Cytochrome P450 2C19 [10] = biological target: T1, Cytochrome P450 2C19; experiment: Inhibition of CYP2C19 (unknown origin); type: ADME
[11] = Oral bioavailability in Beagle dog at 2 mg/kg after 24 hrs by LC-MS/MS analysis; type: ADME, organism-based, Canis lupus familiaris; settings: in vivo
Procedure, shortened: (§1)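 Male/female beagles (2–5 y, 12–15 kg) were fasted overnight. IV: about 1 mg/Kg as a 15-min infusion to two animals, in 5% DMSO/95% SBE-β-CD (30% w/v) adjusted to pH 7.5. PO: about 2 mg/Kg by gavage, in the same vehicle or 0.5% HPMC/0.1% Tween 80 suspension. Jugular blood was drawn 0.03–24 h (IV) or 0.17–24 h (PO). K2-EDTA plasma analysed by LC-MS/MS.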

[12] = Protein binding in human plasma; type: ADME, cell-free; settings: read-out: PPB (converted)
Mu-type opioid receptor [13] = biological target: T4, Mu-type opioid receptor (Homo sapiens, UniProt P35372); experiment: Agonist activity at mu1-opioid receptor (unknown origin) by cell-based assay
[14] = biological target: T2, Growth hormone secretagogue receptor type 1; experiment: Displacement of human [125I]-ghrelin from GHS-R1a (unknown origin) expressed in HEK293 cell membranes after 1 hr by radioligand binding assay; settings: read-out: IC50
[15] = biological target: Voltage-gated inwardly rectifying potassium channel KCNH2 (Homo sapiens, UniProt Q12809); experiment: Inhibition of human ERG expressed in CHO cells; type: cell-based
Procedure, shortened: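 hERG currents recorded from CHO cells expressing hERG.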

[16] = Intrinsic clearance in rat liver microsomes; type: ADME, microsome; settings: read-out: CLH
[17] = Intrinsic clearance in human liver microsomes; type: ADME, microsome; settings: read-out: CLH
[18] = 1-octanol/aqueous buffer distribution coefficient, log D of compound at pH 7.4; type: physicochemical; settings: 1-octanol/aqueous buffer, read-out: logD
[19] = Drug elimination in Beagle dog urine by LC-MS/MS analysis; type: ADME, Canis lupus familiaris; settings: read-out: Drug excretion
[20] = Protein binding in rat plasma; type: ADME, cell-free; settings: read-out: PPB (converted)
[21] = Half life in Beagle dog at 2 mg/kg, po after 24 hrs by LC-MS/MS analysis; type: ADME, organism-based, Canis lupus familiaris; settings: in vivo; procedure, shortened: as §1
Rattus norvegicus = experiment: Renal clearance in Han-Wister rat at 1 mg/kg, iv bolus or 2 mg/kg, po after 24 hrs by LC-MS/MS analysis; type: ADME, organism-based; settings: in vivo
[22] = Volume of distribution in Beagle dog at 1 mg/kg, iv or 2 mg/kg, po after 24 hrs by LC-MS/MS analysis; type: ADME, organism-based, Canis lupus familiaris; settings: in vivo; procedure, shortened: as §1
Cytochrome P450 3A4 = Cytochrome P450 3A4 (Homo sapiens, UniProt P08684); experiment: Inhibition of CYP3A4 (unknown origin); type: ADME
[23] = Apparent intrinsic permeability across apical to basolateral side in human Caco2 cells at pH 6.5; type: ADME, cell-based; settings: Caco-2, pH 6.5
Mu-type opioid receptor [24] = biological target: T4, Mu-type opioid receptor; experiment: Agonist activity at mu1-opioid receptor (unknown origin)
[25] = Intrinsic clearance in dog liver microsomes; type: ADME, Canis lupus familiaris, microsome; settings: read-out: CLH
Canis familiaris [26] = organism: Canis familiaris; experiment: Drug metabolism in Beagle dog assessed as hydroxylation of 5-methyl of indole ring by LC-MS/MS analysis; type: ADME, organism-based, Canis lupus familiaris; settings: in vivo
[27] = Clearance in Beagle dog at 1 mg/kg, iv or 2 mg/kg, po after 24 hrs by LC-MS/MS analysis; type: ADME, organism-based, Canis lupus familiaris; settings: in vivo; procedure, shortened: as §1
[28] = Fraction absorbed in Beagle dog at 2 mg/kg, po after 24 hrs by LC-MS/MS analysis; type: ADME, organism-based, Canis lupus familiaris; settings: in vivo, read-out: Fabs
[29] = Apparent permeability across basolateral to apical side in human Caco2 cells at pH 7.4; type: ADME, cell-based; settings: Caco-2, pH 7.4
[30] = Apparent permeability across apical to basolateral side in human Caco2 cells at pH 7.4; type: ADME, cell-based; settings: Caco-2, pH 7.4
Cytochrome P450 2D6 = Cytochrome P450 2D6 (Homo sapiens, UniProt P10635); experiment: Inhibition of CYP2D6 (unknown origin); type: ADME
Cytochrome P450 2C9 = Cytochrome P450 2C9 (Homo sapiens, UniProt P11712); experiment: Inhibition of CYP2C9 (unknown origin); type: ADME
[31] = Drug level in rat hepatocytes treated with 1-Methyl-N-[(1S,2S)-1-{[(2S)-4-methylmorpholine-2-carbonyl]-amino}-2,3-dihydro-1H-inden-2-yl]-1H-indole-5-carboxamide by LC-MS/MS method; type: ADME, cell-based, Hepatocyte
[32] = Drug level in human liver microsomes treated with 1-Methyl-N-[(1S,2S)-1-{[(2S)-4-methylmorpholine-2-carbonyl]-amino}-2,3-dihydro-1H-inden-2-yl]-1H-indole-5-carboxamide by LC-MS/MS method; type: ADME, microsome
Hepatocyte [33] = experiment: Stability in rat hepatocytes assessed as formation of aldehyde adducts by LC-MS/MS method; type: ADME, cell-based
Hepatocyte [34] = experiment: Stability in rat hepatocytes assessed as formation of iminium ions by LC-MS/MS method; type: ADME, cell-based
[35] = Stability in human liver microsomes assessed as formation of iminium ions by LC-MS/MS method; type: ADME, microsome
[36] = Drug metabolism in human liver microsomes assessed as 1-Methyl-N-((1S,2S)-1-((S)-morpholine-2-carboxamido)-2,3-dihydro-1H-inden-2-yl)-1H-indole-5-carboxamide formation by LC-MS/MS method; type: ADME, microsome
[37] = Stability in human liver microsomes assessed as formation of aldehyde adducts by LC-MS/MS method; type: ADME, microsome
[38] = Drug metabolism in rat hepatocytes assessed as 1-Methyl-N-((1S,2S)-1-((S)-morpholine-2-carboxamido)-2,3-dihydro-1H-inden-2-yl)-1H-indole-5-carboxamide formation by LC-MS/MS method; type: ADME, cell-based, Hepatocyte

T2 sequence (Q92847 whole entry): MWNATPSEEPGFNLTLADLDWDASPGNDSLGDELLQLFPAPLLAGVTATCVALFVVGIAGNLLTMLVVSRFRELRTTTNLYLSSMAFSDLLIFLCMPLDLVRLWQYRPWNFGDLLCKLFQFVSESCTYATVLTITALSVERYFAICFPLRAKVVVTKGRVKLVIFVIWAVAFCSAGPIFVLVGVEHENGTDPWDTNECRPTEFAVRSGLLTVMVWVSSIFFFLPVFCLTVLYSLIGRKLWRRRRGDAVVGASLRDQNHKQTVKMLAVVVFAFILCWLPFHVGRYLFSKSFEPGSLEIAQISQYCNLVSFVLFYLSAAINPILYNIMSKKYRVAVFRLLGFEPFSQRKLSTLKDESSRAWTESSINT
T1 sequence (P33261 whole entry): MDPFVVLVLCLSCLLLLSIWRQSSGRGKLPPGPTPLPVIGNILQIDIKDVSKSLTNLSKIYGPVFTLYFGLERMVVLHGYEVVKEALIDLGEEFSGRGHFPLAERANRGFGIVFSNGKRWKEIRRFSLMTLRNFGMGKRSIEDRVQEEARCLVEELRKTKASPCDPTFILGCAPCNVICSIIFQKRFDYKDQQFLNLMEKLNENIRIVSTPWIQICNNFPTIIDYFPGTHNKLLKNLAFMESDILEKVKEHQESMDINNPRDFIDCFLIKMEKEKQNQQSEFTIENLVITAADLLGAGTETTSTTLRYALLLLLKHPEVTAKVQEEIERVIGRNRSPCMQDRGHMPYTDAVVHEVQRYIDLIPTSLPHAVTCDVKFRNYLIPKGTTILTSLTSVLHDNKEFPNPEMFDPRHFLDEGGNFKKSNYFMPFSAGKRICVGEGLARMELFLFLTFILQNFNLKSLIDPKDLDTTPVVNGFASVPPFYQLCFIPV
T4 sequence (P35372 whole entry): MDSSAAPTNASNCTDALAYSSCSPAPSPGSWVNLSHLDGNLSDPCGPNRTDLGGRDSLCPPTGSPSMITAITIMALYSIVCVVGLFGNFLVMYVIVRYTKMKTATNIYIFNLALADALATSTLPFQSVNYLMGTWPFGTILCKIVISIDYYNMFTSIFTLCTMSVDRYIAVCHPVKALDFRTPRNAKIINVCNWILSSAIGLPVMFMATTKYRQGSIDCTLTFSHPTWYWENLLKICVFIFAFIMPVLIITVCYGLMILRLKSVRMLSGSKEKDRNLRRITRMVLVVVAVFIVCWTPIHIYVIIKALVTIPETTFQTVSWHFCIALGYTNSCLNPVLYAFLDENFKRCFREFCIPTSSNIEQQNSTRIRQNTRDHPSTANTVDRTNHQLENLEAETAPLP
Sequence of Cytochrome P450 3A4 (P08684 whole entry): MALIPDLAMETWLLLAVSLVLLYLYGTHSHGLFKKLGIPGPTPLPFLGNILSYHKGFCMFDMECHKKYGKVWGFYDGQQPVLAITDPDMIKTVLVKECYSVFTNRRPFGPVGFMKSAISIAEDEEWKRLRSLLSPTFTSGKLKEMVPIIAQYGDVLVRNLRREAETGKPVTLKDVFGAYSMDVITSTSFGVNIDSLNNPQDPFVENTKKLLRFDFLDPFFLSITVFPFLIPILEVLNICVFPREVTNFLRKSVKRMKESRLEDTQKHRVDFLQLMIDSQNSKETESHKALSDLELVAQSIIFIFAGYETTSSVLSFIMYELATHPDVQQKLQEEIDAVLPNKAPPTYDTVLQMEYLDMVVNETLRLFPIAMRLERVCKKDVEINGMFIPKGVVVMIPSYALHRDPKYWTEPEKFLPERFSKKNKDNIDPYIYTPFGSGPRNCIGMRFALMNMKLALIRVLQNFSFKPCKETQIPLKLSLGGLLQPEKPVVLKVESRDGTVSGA
Sequence of Cytochrome P450 2D6 (P10635 whole entry): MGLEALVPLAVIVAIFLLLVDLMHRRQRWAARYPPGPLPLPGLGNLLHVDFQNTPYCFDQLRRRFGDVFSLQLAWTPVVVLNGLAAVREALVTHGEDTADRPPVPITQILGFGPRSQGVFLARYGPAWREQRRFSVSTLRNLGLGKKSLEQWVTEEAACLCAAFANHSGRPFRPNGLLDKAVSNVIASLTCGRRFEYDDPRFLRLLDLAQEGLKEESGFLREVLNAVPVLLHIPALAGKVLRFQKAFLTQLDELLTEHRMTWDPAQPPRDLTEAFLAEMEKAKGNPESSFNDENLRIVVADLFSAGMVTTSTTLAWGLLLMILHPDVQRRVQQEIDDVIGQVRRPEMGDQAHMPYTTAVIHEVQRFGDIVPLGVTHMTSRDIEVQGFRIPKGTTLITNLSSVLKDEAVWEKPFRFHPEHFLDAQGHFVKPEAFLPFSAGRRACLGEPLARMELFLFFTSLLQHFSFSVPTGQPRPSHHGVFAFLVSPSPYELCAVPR
Sequence of Voltage-gated inwardly rectifying potassium channel KCNH2 (Q12809 whole entry): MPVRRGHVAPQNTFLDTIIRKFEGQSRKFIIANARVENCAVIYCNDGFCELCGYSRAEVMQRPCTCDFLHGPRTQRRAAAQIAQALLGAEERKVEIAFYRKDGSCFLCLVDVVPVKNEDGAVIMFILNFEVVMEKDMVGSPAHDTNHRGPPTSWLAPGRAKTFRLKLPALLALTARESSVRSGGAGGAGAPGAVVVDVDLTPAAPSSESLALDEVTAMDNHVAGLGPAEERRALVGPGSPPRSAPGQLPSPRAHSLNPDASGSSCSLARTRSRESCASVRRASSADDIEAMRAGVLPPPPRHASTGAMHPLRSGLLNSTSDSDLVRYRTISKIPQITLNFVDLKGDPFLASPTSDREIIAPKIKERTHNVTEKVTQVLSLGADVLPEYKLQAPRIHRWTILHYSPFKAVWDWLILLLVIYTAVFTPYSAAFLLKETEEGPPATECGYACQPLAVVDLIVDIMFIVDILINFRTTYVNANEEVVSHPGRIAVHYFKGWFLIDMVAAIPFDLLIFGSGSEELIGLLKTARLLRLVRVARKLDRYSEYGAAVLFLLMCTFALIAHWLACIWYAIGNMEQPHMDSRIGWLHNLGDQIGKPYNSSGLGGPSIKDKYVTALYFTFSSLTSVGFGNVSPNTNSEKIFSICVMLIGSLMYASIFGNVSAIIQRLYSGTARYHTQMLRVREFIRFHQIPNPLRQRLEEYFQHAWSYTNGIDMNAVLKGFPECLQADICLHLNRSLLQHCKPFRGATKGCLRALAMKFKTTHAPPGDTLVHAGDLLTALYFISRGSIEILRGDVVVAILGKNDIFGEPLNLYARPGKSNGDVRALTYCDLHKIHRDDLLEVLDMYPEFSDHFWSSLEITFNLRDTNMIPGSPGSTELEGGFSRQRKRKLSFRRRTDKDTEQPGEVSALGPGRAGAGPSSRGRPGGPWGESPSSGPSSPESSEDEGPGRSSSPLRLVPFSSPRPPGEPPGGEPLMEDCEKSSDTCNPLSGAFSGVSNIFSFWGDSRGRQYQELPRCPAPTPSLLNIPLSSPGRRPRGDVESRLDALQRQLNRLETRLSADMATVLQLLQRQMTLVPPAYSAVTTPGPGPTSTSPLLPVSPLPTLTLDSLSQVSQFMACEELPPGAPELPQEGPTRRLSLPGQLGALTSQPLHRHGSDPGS
Sequence of Cytochrome P450 2C9 (P11712 whole entry): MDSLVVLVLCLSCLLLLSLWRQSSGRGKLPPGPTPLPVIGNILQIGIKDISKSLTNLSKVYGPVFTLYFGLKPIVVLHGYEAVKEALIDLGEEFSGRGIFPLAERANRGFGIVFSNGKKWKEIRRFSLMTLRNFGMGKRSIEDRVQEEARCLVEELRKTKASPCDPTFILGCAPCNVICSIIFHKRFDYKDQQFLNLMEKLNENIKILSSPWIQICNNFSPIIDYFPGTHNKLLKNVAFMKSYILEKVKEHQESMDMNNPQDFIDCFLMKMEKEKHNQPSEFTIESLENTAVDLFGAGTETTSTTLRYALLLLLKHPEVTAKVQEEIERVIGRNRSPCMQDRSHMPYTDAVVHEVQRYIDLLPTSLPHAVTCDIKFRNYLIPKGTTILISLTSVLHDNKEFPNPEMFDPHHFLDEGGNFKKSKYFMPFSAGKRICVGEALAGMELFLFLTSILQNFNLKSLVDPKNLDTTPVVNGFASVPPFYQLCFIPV

CN(C)CCNC(=O)[C@H]1c2ccccc2C[C@@H]1NC(=O)c1cc2ccccc2[nH]1
Drug metabolism (Cytochrome P450 2C19 [1]): Metabolite_Detected | EC50 [2]: 2 nM | efflux ratio [3]: 67.2 | IC50 (Cytochrome P450 1A2): > 20000 nM | fraction unbound [4]: 0.92 | solubility [5]: 100 µM (≈ 39 µg/mL) | clearance [6]: 170 mL/min/kg | Activity (Canis familiaris [7]): Active | Kp uu at 24 h [8]: < 0.02 | TDI [9]: Not Active | IC50 (Cytochrome P450 2C19 [10]): > 20000 nM | bioavailability [11]: 9 to 13% | fraction unbound [12]: 0.88 | IC50 (Mu-type opioid receptor [13]): 234 nM | IC50 [14]: 4 nM | IC50 [15]: 31600 nM | microsomal CLint [16]: 48 µL/min/mg | microsomal CLint [17]: 4 to 9 µL/min/mg | logD [18]: 2.4 | dose excreted [19]: 2% | fraction unbound [20]: 0.96 | half-life [21]: 13.2 to 16.6 h | CL (Rattus norvegicus): > 5% | Vd [22]: 4.8 to 5.8 L/kg | IC50 (Cytochrome P450 3A4): > 20000 nM | Papp A→B [23]: < 2.4 ×10⁻⁶ cm/s | IC50 (Mu-type opioid receptor [24]): 79.4 nM | microsomal CLint [25]: 9 µL/min/mg | Drug metabolism (Canis familiaris [26]): Metabolite_Detected | clearance [27]: 18.8 to 26 mL/min/kg | Fa at 24 h [28]: 20% | Papp B→A [29]: 17.7 ×10⁻⁶ cm/s | Papp A→B [30]: 0.6 ×10⁻⁶ cm/s | IC50 (Cytochrome P450 2D6): > 20000 nM | IC50 (Cytochrome P450 2C9): > 20000 nM

Cn1ccc2cc(C(=O)N[C@H]3Cc4ccccc4[C@@H]3NC(=O)[C@@H]3CNCCO3)ccc21
EC50 [2]: 52 nM | Drug metabolism [31]: Metabolite_Detected | Drug metabolism [32]: Metabolite_Detected | logD [18]: 1.8

CN1CCO[C@H](C(=O)N[C@H]2c3ccccc3C[C@@H]2NC(=O)c2ccc3c(ccn3C)c2)C1
EC50 [2]: 21 nM | Stability (Hepatocyte [33]): Unstable | Stability (Hepatocyte [34]): Unstable | Stability [35]: Unstable | IC50 [14]: 241 nM | logD [18]: 2.6 | Drug metabolism [36]: Metabolite_Detected | Stability [37]: Unstable | Drug metabolism [38]: Metabolite_Detected
